What was measured:
[1] = biological target: Melanin-concentrating hormone receptor 1 (Homo sapiens, UniProt Q99705); assay: Displacement of 125I-MCH from MCH-R1 expressed in IMR-32 cells; type: cell-based
[2] = biological target: Melanin-concentrating hormone receptor (Homo sapiens, UniProt Q969V1+Q99705); assay: Inhibition of MCH-mediated calcium release in IMR-32 cells; type: functional, cell-based
[3] = biological target: Voltage-gated inwardly rectifying potassium channel KCNH2 (Homo sapiens, UniProt Q12809); assay: Displacement of 3H-dofetilide from hERG-expressing HEK membrane homogenates
[4] = Brain Cmax in DIO mice after 10 mg/kg peroral dose; type: ADME, organism-based; design: dose 10 mg/kg, route oral; conditions: mouse, po
In short: (§1)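 Single oral dose, 10 mg/kg in 1% Tween 80/water, to DIO mice; plasma and brain sampled over time. Cmax = average of the three mice with highest concentrations ± SEM. Mean concentration data fitted multi-exponentially; AUC0-t by linear trapezoidal rule, extrapolated to infinity with Ct/β added.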

Mus musculus [5] = assay: Plasma AUC in DIO mice after 10 mg/kg peroral dose; type: ADME, organism-based; design: dose 10 mg/kg, route oral; conditions: in vivo, po; in short: as §1
Mus musculus [6] = assay: (§2) Half-life in plasma of DIO mice after 10 mg/kg peroral dose; type: ADME, organism-based; design: dose 10 mg/kg, route oral; conditions: in vivo, po; in short: as §1
Mus musculus [7] = assay: Plasma Cmax in DIO mice after 10 mg/kg peroral dose; type: ADME, organism-based; design: dose 10 mg/kg, route oral; conditions: in vivo, po; in short: as §1
Mus musculus [8] = assay: Brain AUC in DIO mice after 10 mg/kg peroral dose; type: ADME, organism-based; design: dose 10 mg/kg, route oral; conditions: in vivo, po; in short: as §1
[9] = as §2; type: ADME, organism-based; design: dose 10 mg/kg, route oral; conditions: mouse, plasma, po; in short: as §1

Melanin-concentrating hormone receptor 1, sequence (Q99705 whole entry): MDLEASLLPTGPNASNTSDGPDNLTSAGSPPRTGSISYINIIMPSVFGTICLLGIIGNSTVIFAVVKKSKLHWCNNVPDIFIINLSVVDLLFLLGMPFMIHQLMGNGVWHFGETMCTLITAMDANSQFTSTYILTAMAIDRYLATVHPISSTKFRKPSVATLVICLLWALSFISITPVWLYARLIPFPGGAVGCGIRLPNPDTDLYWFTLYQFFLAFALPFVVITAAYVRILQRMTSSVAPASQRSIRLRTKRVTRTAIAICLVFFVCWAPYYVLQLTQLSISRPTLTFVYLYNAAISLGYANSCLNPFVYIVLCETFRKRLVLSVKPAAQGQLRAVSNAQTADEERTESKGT
Voltage-gated inwardly rectifying potassium channel KCNH2, sequence (Q12809 whole entry): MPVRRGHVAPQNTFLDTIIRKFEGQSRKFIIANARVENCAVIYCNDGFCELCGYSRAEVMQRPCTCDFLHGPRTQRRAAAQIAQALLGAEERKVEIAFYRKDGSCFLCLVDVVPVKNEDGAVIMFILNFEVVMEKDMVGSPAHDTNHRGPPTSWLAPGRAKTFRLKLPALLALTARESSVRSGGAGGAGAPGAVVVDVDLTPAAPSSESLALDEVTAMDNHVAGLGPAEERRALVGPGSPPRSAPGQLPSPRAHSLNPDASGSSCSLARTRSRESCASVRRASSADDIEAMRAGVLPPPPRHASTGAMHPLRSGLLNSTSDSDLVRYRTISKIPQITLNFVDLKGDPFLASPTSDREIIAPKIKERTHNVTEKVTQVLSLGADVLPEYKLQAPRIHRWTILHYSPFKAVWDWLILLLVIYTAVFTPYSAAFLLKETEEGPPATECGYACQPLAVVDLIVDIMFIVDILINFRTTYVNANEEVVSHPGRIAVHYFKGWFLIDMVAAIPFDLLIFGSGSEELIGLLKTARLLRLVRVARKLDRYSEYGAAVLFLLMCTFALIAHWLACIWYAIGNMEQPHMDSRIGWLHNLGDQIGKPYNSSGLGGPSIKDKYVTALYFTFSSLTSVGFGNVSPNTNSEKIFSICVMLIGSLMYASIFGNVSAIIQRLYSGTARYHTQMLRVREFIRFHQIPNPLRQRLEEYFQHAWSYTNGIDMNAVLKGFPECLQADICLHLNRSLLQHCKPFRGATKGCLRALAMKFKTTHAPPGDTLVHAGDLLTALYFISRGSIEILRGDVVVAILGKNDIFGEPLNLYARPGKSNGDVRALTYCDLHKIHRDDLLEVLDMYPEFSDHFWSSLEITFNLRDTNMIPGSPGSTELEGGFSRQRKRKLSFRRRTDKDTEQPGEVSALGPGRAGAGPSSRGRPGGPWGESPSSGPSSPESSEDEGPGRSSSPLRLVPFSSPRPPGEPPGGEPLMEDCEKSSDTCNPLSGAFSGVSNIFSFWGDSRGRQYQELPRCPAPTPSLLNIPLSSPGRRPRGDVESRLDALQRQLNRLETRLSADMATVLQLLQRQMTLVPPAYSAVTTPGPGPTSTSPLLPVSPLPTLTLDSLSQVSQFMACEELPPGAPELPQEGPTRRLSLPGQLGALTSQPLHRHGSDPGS

Row | IC50 [1] | IC50 [2] | Cmax [4] | AUC (Mus musculus [5]) | T1/2 (Mus musculus [6]) | Cmax (Mus musculus [7]) | AUC (Mus musculus [8]) | half-life [9] | SMILES | IC50 [3]
1 | 21 nM | 95 nM | – | – | – | – | – | – | O=C1COc2cc3c(cc2N1)C(N1CCC(NC(=O)c2cc(=O)c4ccc(F)cc4o2)CC1)CC3 (centres undefined) | 14600 nM
2 | 76 nM | 2750 nM | – | – | – | – | – | – | O=C(NC1CCN(C2CCc3c2ccc2c3OCO2)CC1)c1cc(=O)c2ccc(F)cc2o1 (centres undefined) | 5860 nM
3 | 4 nM | 26 nM | – | 41600 ng·h/mL | – | 14600 ng/mL | 0 µg·h/g | 2.3 h | CC(=O)Nc1ccc2c(c1)C(N1CCC(NC(=O)c3cc(=O)c4ccc(F)cc4o3)CC1)CC2 (single isomer, unassigned; (-)) | –
4 | 3 nM | 56 nM | – | – | – | – | – | – | CC(=O)Nc1ccc2c(c1)C(N1CCC(NC(=O)c3cc(=O)c4ccc(F)cc4o3)CC1)CC2 (stereo in doubt; 16) | –

More lines, now with the values behind:

Row | SMILES | IC50 [1] | IC50 [2] | Cmax [4] | AUC (Mus musculus [5]) | T1/2 (Mus musculus [6]) | Cmax (Mus musculus [7]) | AUC (Mus musculus [8]) | half-life [9] | IC50 [3]
5 | O=C(NC1CCN(C2CCc3cc4oc(=O)[nH]c4cc32)CC1)c1cc(=O)c2ccc(F)cc2o1 (centres undefined) | 11 nM | 173 nM | – | – | – | – | – | – | 25000 nM
6 | CC(=O)Nc1ccc2c(c1)C(N1CCC(NC(=O)c3cc(=O)c4ccc(F)cc4o3)CC1)CC2 (single isomer, unassigned; (+)) | 2570 nM | > 10000 nM | 17 ng/g | 3760 ng·h/mL | 1.3 h | 1410 ng/mL | 0.043 µg·h/g | – | –

From ChEMBL document CHEMBL1137584, “Constrained 7-fluorocarboxychromone-4-aminopiperidine based Melanin-concentrating hormone receptor 1 antagonists: the effects of chirality on substituted indan-1-ylamines” (Bioorg Med Chem Lett, 2007)
